The list is not random: actives were taken first. Their share in the collection is about 3.9%.
tim23-1 inh: inhibits growth of tim23-1 mutant yeast | hit rate 1.3% among 330,000 | S. cerevisiae tim23-1 growth, BacTiter-Glo luminescence, 24 h | inhibition, % at 20 µM;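 active = growth inhibition of the mutant yeast at or above 50%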;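 also: temperature-sensitive mutant grown at 25 °C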
XBP1 UPR activ: activators of adaptive arm of unfolded protein response (XBP1); CHO-XBP1 luciferase reporter, IRE1-XBP1 UPR activation, luminescence; percent of tunicamycin response, DMSO as zero; activation, % at 20 µM; hit rate 0.33% among 330,000; AID 463104;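 active = versus positive control, 20 µM dose yields 30% or more activation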
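Material: CHO-XBP1 cells stably carrying IRE1-XBP1-driven luciferase reporter | Medium: F12 with 10% serum | Compound dosing: 20 µM single concentration, DMSO 1% | Incubation: Overnight seeding at 37 °C, 6 h compound treatment at 37 °C | Detection: Steady-Glo luminescence read | Read-out basis: % activation of reporter signal versus tunicamycin and DMSO controls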
CHOP UPR activ: apoptotic UPR (CHOP) activation; activation, % at 10 µM; CHO-CHOP luciferase reporter, luminescence; percent of tunicamycin response over DMSO baseline; AID 449763; hit rate 0.34% among 330,000;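 active = at 10 µM dose, activation of 40% or more, normalized to positive control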
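Evaluation: % reporter activation, DMSO baseline versus tunicamycin full activation; System: CHO-CHOP luciferase reporter cell line; Input: 500 cells/well; Incubation: 6 h compound treatment, 37 °C; Measured by: Steady-Glo luciferase luminescence; Dosing: one dose, 10 µM in 0.5% DMSO; Buffer or medium: F12 medium, 10% FBS; Benchmarks: positive tunicamycin 10 µg/mL, negative DMSO alone.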
TIM10 inh: TIM10 yeast growth inhibition. S. cerevisiae TIM10 strain growth, BacTiter-Glo luminescence, 24 h. inhibition, % at 10 µM. hit rate 1.4% among 330,000. AID 463195;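 active = inhibition of 40% or more at the single tested concentration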;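 also: wild-type TIM10 isogenic control strain grown at permissive 25 °C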
tim10-1 inh: tim10-1 yeast growth inhibition. S. cerevisiae tim10-1 ts strain growth, BacTiter-Glo, 24 h. inhibition, % at 20 µM. hit rate 2.2% among 330,000. AID 463190;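 active = inhibition of at least 40%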;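 also: mutant grown at 25 °C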
tim10-1 conf: tim10-1 yeast growth inhibition, confirmed. shares compounds with tim10-1 inh. S. cerevisiae tim10-1 ts strain growth, BacTiter-Glo, 24 h. inhibition, % at 20 µM. hit rate 56% among 7,400. AID 463213;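 active = inhibition of yeast growth at or above a set limit in either of two repeat tests at 20 µM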;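 also: tim10-1 mutant grown at permissive 25 °C to find synthetic lethal compounds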
tim10 confirm: TIM10 yeast growth inhibition, confirmed | shares compounds with TIM10 inh | S. cerevisiae tim10 strain growth, BacTiter-Glo luminescence, 24 h | inhibition, % at 10 µM | hit rate 63% among 4,600 | AID 463215;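 active = inhibition of yeast growth at or above a set limit in either of two replicates at 10 µM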; also: this counterscreen used the strain with wild-type TIM10
tim23-1 confirm: confirmation of tim23-1 mutant yeast growth inhibitors. shares compounds with tim23-1 inh. S. cerevisiae tim23-1 growth, BacTiter-Glo luminescence, 24 h. inhibition, % at 20 µM. hit rate 83% among 4,400. AID 463218;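 active = inhibition above about 39% in either of two replicate wells at 20 µM, limit read from the data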;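 also: temperature-sensitive tim23-1 mutant grown at 25 °C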
Hits are given with their value; 0 = inactive; - = no result given.

SMILES	tim23-1 inh	XBP1 UPR activ	CHOP UPR activ	TIM10 inh	tim10-1 inh	tim10-1 conf	tim23-1 confirm	others
O=[N+]([O-])c1cccc(-c2ccc(/C=N/NC(=S)Nc3cccc(F)c3)o2)c1	0	0	0	57	52	46	-	tim10 confirm=59
COc1ccc(C(=O)Nc2ccc(OCc3ccccc3)cc2)cc1[N+](=O)[O-]	0	0	0	0	0	-	-
Oc1c(Br)cc(Br)cc1C=Nc1cccnc1	79.4	0	0	67.0	56.9	41.7	89.8	tim10 confirm=48.0
Oc1ccc(Br)cc1CNc1cccc2cccnc12	0	0	0	0	0	-	-
CN(C1=C(NC(=O)c2ccc(Cl)cc2)C(=O)c2ccccc2C1=O)c1ccccc1	67.8	0	0	65.8	65.2	61.5	72.1	tim10 confirm=0
O=C(Cn1cnc([N+](=O)[O-])c1)NCCc1ccccc1	0	0	0	0	0	-	-
COc1ccc(/C=C2\SC(=O)NC2=S)cc1OC	52	0	0	0	41	37	48
Cn1c(=O)nc2n(Cc3ccccc3)c3cccc(Cl)c3cc-2c1=O	0	0	0	0	0	-	-
CCOC(=O)c1cnc2c(ccc3ccccc32)c1NCCN(C)C	0	0	0	77	55	50	-	tim10 confirm=50
CCN(CC)CCOc1c(Br)ccc2c1sc1nc3n(c(=O)c12)CCC3	0	0	0	0	0	-	-
O=C(/C=C/c1ccccc1)CC(O)(c1ccccc1)C(F)(F)C(F)F (stereo not drawn)	55.6	0	0	0	44.2	41.2	0
O=C(COC(=O)CNC(=O)C1CCCCC1)Nc1ccccc1Cl	0	0	0	0	0	-	-
c1cncc(-c2nnc(-c3cccnc3)nn2)c1	54	0	0	0	50	40	56
Cc1ccc(C(=O)Nc2ccc(Br)c(C(F)(F)F)c2)cc1	67	0	0	63	75	45	62	tim10 confirm=63
COC(=O)c1ccccc1NC1=C/C(=N\S(=O)(=O)c2cccs2)c2ccccc2C1=O	56	0	0	41	46	41	40	tim10 confirm=0
CCN(CC)CC(=O)Nc1sc(C)cc1C(=O)c1ccccc1	0	0	0	0	0	-	-
COC(=O)C1(C)NC(c2ccc(O)cc2)C2C(=O)N(c3ccc(C)cc3)C(=O)C21 (stereo not drawn)	0	0	0	0	0	-	-
COc1ccc2oc(=O)c(/C(C)=N/Nc3nc(-c4cc(C)ccc4C)cs3)cc2c1	0	0	0	0	0	-	-
COc1ccc(S(=O)(=O)N/N=C(/C)c2ccco2)cc1	0	0	0	0	0	-	-
NC(=S)N/N=C/c1coc2ccc(Cl)cc2c1=O	82	0	0	0	54	0	80
CCSc1nc2ccccc2n1C(=O)/C=C/c1ccc(OC)c(OC)c1	51	0	0	0	58	44	54
CCCCCCn1c(=O)c(Cc2ccccc2)c(O)c2ccccc21	0	0	0	0	0	-	-
CCOC(=O)c1ccsc1NC(=O)CCS(=O)(=O)c1ccccc1	62	0	0	43	54	42	51	tim10 confirm=38
COc1ccc(C2/C=C\CN(C(=O)Nc3ccc(C(F)(F)F)cc3)CC(=O)N2Cc2ccc(F)cc2)cc1 (stereo not drawn)	53	0	0	47	49	38	48	tim10 confirm=0
CNC(=S)/N=C/NOCc1ccc(Cl)cc1Cl	58	0	0	51	66	47	66	tim10 confirm=62
SMILES	tim23-1 inh	XBP1 UPR activ	CHOP UPR activ	TIM10 inh	tim10-1 inh	tim10-1 conf	tim23-1 confirm	others
O=C(COC(=O)CNC(=O)c1ccccc1)NC(=O)NC1CCCCC1	0	0	0	0	0	-	-
O=C(CN1CC(c2ccccc2)CC1=O)N/N=C/c1cc(Br)ccc1O (stereo not drawn)	56.1	0	0	0	41.3	0	50.3
Cc1c(N=Cc2cc(Br)cc(Br)c2O)cccc1C(=O)O	83.4	0	0	42.5	59.4	50.5	89.9	tim10 confirm=0
Cc1cccc2sc(N(CCN(C)C)C(=O)c3cc(Cl)sc3Cl)nc12	0	0	0	0	0	-	-
Cc1ccc(Oc2cc(NN3CCCCC3)c([N+](=O)[O-])cc2[N+](=O)[O-])c(Cl)c1	0	0	0	0	0	-	-
COC(=O)c1ccccc1NC1=C/C(=N\S(=O)(=O)c2ccc(C(=O)O)cc2)c2ccccc2C1=O	71	0	0	53	54	77	89	tim10 confirm=65
COc1ccc(CCNS(=O)(=O)c2ccc3c(c2)OCCO3)cc1	59.3	0	0	49.1	49.7	42.5	55.5	tim10 confirm=0
Cc1cccc2c(=O)c(C(=O)NCCc3ccccc3)c[nH]c12	0	0	0	0	0	-	-
Brc1ccc(-c2cn3cccnc3n2)cc1	0	0	0	0	0	-	-
O=c1c2ccccc2c(-c2ccc(O)cc2)nn1-c1cccc(C(F)(F)F)c1	57	0	0	53	42	36	56	tim10 confirm=0
O=C(c1ccc([N+](=O)[O-])cc1[N+](=O)[O-])n1cnc2ccccc21	73	0	0	59	69	76	84	tim10 confirm=52
CC(NC(=O)c1cccc(S(=O)(=O)N2CCc3ccccc32)c1)c1ccco1 (stereo not drawn)	0	0	0	0	0	-	-
COc1cc(C(=O)N/N=C/c2coc3ccc(Cl)cc3c2=O)ccc1O	81	0	0	0	52	0	49
Cc1nc(C(=O)Nc2cc(F)cc(Cl)c2)sc1C1(C)CC(c2ccccc2)=NO1 (stereo not drawn)	0	0	0	0	0	-	-
CC(C)(C)n1cnc2cc(NC(=O)c3cccs3)ccc21	52.5	0	0	61.4	0	-	70.9	tim10 confirm=55.4
CCN1CCN(CCCNC(=O)c2ccccc2NC(=O)C2=C(C)OCCS2)CC1	0	0	0	0	0	-	-
Cc1ccc(C)c(NC(=O)CN(C)C(=O)C2COc3ccccc3O2)c1 (stereo not drawn)	0	0	0	0	0	-	-
O=C(NN1CCOCC1)c1ccc(Cl)cc1[N+](=O)[O-]	0	0	0	0	0	-	-
O=C(N[C@H]1C/C=C\C[C@@H](CC(=O)N(CCO)Cc2ccccc2)C(=O)NC[C@H](c2ccccc2)OC1=O)OCC1c2ccccc2-c2ccccc21	0	0	0	0	0	-	-
CCOC(=O)N1CCN(C(=O)c2ccc3c(c2)N=C(C)c2cc(Cl)ccc2S3)CC1	0	0	0	0	0	-	-
CCOC(=O)c1c(-c2ccccc2)oc2ccc(OCC)cc12	0	0	0	0	0	-	-
CCN(CC)S(=O)(=O)c1ccc(/C=C/C(=O)OCC(=O)NNC(=O)c2ccc(OC)cc2)cc1	0	0	0	0	0	-	-

Screening data as filed in PubChem BioAssay.
